Assay results as given in PMC4299864 (Chirality, 2013).
pEC50: −log10 of the molar value.

Tests used:
Format in all cases: cell-based
[1] = target: T1, human FPR1 (Homo sapiens, UniProt P21462); assay: Ca2+ mobilization in HL-60 cells transfected with FPR1; conditions: HL-60-FPR1 cells; for Ca2+ Mobilization Efficacy, FPR1: percent of the response induced by 5 nM fMLF; for pEC50: read-out: Ca2+ Mobilization EC50, FPR1, mean of three independent experiments, N.A. = no activity, limits efficacy > 20 % and EC50 < 50 μM
T1 sequence (P21462 1-350): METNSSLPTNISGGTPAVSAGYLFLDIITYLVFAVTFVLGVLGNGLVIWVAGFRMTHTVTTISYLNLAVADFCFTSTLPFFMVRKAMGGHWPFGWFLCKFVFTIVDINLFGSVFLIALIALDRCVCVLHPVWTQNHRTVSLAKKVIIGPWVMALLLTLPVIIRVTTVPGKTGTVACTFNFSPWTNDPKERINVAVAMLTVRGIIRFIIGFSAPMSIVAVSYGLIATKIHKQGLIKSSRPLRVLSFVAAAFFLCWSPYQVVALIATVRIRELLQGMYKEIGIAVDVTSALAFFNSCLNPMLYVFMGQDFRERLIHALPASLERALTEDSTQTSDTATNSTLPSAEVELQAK
In short: (§1)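 Stably transfected HL-60 cells were grown in RPMI 1640 with 10% heat-inactivated FCS, 10 mM HEPES and G418 (1 mg/mL). Cells were loaded with Fluo-4 AM (1.25 μg/mL final) for 30 min at 37 °C in the dark, then resuspended in HBSS with Ca²⁺/Mg²⁺ at 2 × 10⁵ cells/well. Fluorescence (ex 485/em 538 nm) was read every 5 s for 240 s at room temperature after compound addition. Peak change over baseline was set against 5 nM fMLF (FPR1) or 5 nM WKYMVm (FPR2, FPR3) as 100%. Curves had 5–6 points, from three independent experiments.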

[2] = target: T2, human FPR2 (Homo sapiens, UniProt P25090); assay: Ca2+ mobilization in HL-60 cells transfected with FPR2; conditions: HL-60-FPR2 cells; for Ca2+ Mobilization Efficacy, FPR2: percent of the response induced by 5 nM WKYMVm; for pEC50: read-out: Ca2+ Mobilization EC50, FPR2, mean of three independent experiments, N.A. = no activity, limits efficacy > 20 % and EC50 < 50 μM
T2 sequence (P25090 1-351): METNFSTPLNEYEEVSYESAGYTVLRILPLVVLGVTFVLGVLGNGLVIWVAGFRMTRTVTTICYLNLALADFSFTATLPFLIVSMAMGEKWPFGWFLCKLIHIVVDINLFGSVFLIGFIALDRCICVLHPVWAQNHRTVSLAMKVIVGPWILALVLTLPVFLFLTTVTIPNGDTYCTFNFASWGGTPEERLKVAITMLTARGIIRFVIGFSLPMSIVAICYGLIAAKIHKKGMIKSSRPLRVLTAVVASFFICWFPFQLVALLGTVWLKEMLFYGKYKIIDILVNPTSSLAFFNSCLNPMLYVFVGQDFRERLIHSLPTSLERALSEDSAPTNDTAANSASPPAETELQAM
In short: as §1

[3] = target: T3, human FPR3 (Homo sapiens, UniProt P25089); assay: Ca2+ mobilization in HL-60 cells transfected with FPR3; conditions: HL-60-FPR3 cells; for Ca2+ Mobilization Efficacy, FPR3: percent of the response induced by 5 nM WKYMVm; for pEC50: read-out: Ca2+ Mobilization EC50, FPR3, mean of three independent experiments, N.A. = no activity, limits efficacy > 20 % and EC50 < 50 μM
T3 sequence (P25089 1-353): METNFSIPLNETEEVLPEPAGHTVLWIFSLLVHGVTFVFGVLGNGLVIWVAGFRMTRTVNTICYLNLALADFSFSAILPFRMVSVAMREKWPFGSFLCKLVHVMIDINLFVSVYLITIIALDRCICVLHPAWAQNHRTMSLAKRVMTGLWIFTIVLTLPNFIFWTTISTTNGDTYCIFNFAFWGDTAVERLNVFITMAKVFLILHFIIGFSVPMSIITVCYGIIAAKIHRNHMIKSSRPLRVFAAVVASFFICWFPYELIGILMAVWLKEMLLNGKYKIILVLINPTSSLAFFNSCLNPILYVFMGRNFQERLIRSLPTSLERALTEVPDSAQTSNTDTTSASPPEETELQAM
In short: as §1

| Ca2+ Mobilization Efficacy, FPR1 [1] | pEC50 [1] | Ca2+ Mobilization Efficacy, FPR2 [2] | pEC50 [2] | Ca2+ Mobilization Efficacy, FPR3 [3] | pEC50 [3] | Structure (SMILES) |
| --- | --- | --- | --- | --- | --- | --- |
| 55% | 4.63 | 65% | 5.15 |  |  | CC1CC(c2ccccc2)=NN(CC(=O)Nc2ccc(Br)cc2)C1=O (racemic) [(±)-4a, (±)-N-(4-Bromophenyl)-2-[5-methyl-6-oxo-3-phenyl-5,6-dihydropyridazin-1(4H)-yl]acetamide] |
| 50% |  | 45% |  |  |  | Cc1cc(-c2ccccc2)nn(CC(=O)Nc2ccc(Br)cc2)c1=O [8a, N-(4-Bromophenyl)-2-[5-methyl-6-oxo-3-phenylpyridazin-1(6H)-yl]acetamide] |
| 80% | 4.61 | 85% | 5.00 | 40% | 5.15 | C[C@@H]1CC(c2ccccc2)=NN(CC(=O)Nc2ccc(Br)cc2)C1=O [R-(+)-4a, R-(+)-N-(4-Bromophenyl)-2-[5-methyl-6-oxo-3-phenyl-5,6-dihydropyridazin-1(4H)-yl] acetamide] |
| 75% | 4.71 | 95% | 4.97 | 40% | 5.08 | C[C@H]1CC(c2ccccc2)=NN(CC(=O)Nc2ccc(Br)cc2)C1=O [S-(-)-4a, S-(-)-N-(4-Bromophenyl)-2-[5-methyl-6-oxo-3-phenyl-5,6-dihydropyridazin-1(4H)-yl] acetamide] |
